Drawing on ChEMBL document CHEMBL1817567, “Design of benzimidazole- and benzoxazole-2-thione derivatives as inhibitors of bacterial hyaluronan lyase” (Eur J Med Chem, 2011), this text covers IC50 and inhibition for 14 compounds.

Molecules are shown by their SMILES. Calls of active or inactive are those of the source. The rule behind the calls is not given here.

What is called IC50 is the concentration that inhibits the measured activity by half. A lower IC50 goes with inhibition by little substance.

The nature of experiment [1]: Inhibition of Streptococcus agalactiae 4755 hyaluronidase at pH 5.0 after 30 mins by turbidimetric analysis. In a few lines: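 SagHyal4755 (2.9 ng) with BSA and hyaluronan (2 mg/ml stock) in citrate–phosphate/NaCl buffer pH 5.0, 3.8% DMSO final, 30 min at 37 °C. Stopped by alkaline 2.5% CTAB, then 20 min at 25 °C. Residual-substrate turbidity read at 600 nm; no-inhibitor sample = 100%, no-enzyme sample = 0% activity. Enzyme-free compound controls were run.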

The target of experiment [2] is T1, Hyaluronidase (Bos taurus) (UniProt Q8SQG8+Q5E985). As to the kind of experiment: Inhibition of bovine testes hyaluronidase at 380 uM after 30 mins at pH 5 by turbidimetric analysis. The experiment is classed as protein assay.
The target of experiment [3] is T1, Hyaluronidase (Bos taurus). As to the kind of experiment: Inhibition of bovine testes hyaluronidase at 63 uM after 30 mins at pH 5 by turbidimetric analysis. The experiment is classed as protein assay.
For experiment [4], the target named is T1, Hyaluronidase (Bos taurus). As to the kind of experiment: Inhibition of bovine testes hyaluronidase at 100 uM after 30 mins at pH 5 by turbidimetric analysis. The experiment is classed as protein assay.
Experiment [5] deals with T1, Hyaluronidase (Bos taurus). As to the kind of experiment: Inhibition of bovine testes hyaluronidase at 180 uM after 30 mins at pH 5 by turbidimetric analysis. The experiment is classed as protein assay.
For experiment [6], the target named is T1, Hyaluronidase (Bos taurus). As to the kind of experiment: Inhibition of bovine testes hyaluronidase at 3800 uM after 30 mins at pH 5 by turbidimetric analysis. The experiment is classed as protein assay.
The nature of experiment [7]: Inhibition of Streptococcus agalactiae 4755 hyaluronidase at pH 7.4 after 3 hrs by turbidimetric analysis. The method, boiled down: (§1)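 Same turbidimetric hyaluronan-lyase assay at pH 7.4 (citrate–phosphate/NaCl): SagHyal4755 2.9 ng, hyaluronan (2 mg/ml stock), BSA, 3.8% DMSO final, 3 h at 37 °C. CTAB (2.5%, in 0.5 M NaOH) precipitation, 20 min at 25 °C, A600. Activity scaled between no-inhibitor and no-enzyme samples.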

Experiment [8] has as its target T1, Hyaluronidase (Bos taurus). Nature of the experiment: Inhibition of bovine testes hyaluronidase at 150 uM after 30 mins at pH 5 by turbidimetric analysis. The experiment is classed as protein assay.
Experiment [9] addresses T1, Hyaluronidase (Bos taurus). As to the kind of experiment: Inhibition of bovine testes hyaluronidase at 400 uM after 30 mins at pH 5 by turbidimetric analysis. The experiment is classed as protein assay.
The target of experiment [10] is T1, Hyaluronidase (Bos taurus). As to the kind of experiment: Inhibition of bovine testes hyaluronidase at 190 uM after 30 mins at pH 5 by turbidimetric analysis. The experiment is classed as protein assay.
In experiment [11] the target is T1, Hyaluronidase (Bos taurus). As to the kind of experiment: Inhibition of bovine testes hyaluronidase at 460 uM after 30 mins at pH 5 by turbidimetric analysis. The experiment is classed as protein assay.
The target in experiment [12] is T1, Hyaluronidase (Bos taurus). As to the kind of experiment: Inhibition of bovine testes hyaluronidase at 200 uM after 30 mins at pH 5 by turbidimetric analysis. The experiment is classed as protein assay.
The target in experiment [13] is T1, Hyaluronidase (Bos taurus). As to the kind of experiment: Inhibition of bovine testes hyaluronidase at 130 uM after 30 mins at pH 5 by turbidimetric analysis. The experiment is classed as protein assay.
Experiment [14] has as its target T1, Hyaluronidase (Bos taurus). As to the kind of experiment: Inhibition of bovine testes hyaluronidase at 4200 uM after 30 mins at pH 5 by turbidimetric analysis. The experiment is classed as protein assay.
For experiment [15], the target named is T1, Hyaluronidase (Bos taurus). As to the kind of experiment: Inhibition of bovine testes hyaluronidase at 170 uM after 30 mins at pH 5 by turbidimetric analysis. Type of experiment: protein assay.
The target in experiment [16] is T1, Hyaluronidase (Bos taurus). As to the kind of experiment: Inhibition of bovine testes hyaluronidase at 49 uM after 30 mins at pH 5 by turbidimetric analysis. The experiment is classed as protein assay.
In experiment [17] the target is T1, Hyaluronidase (Bos taurus). As to the kind of experiment: Inhibition of bovine testes hyaluronidase at 80 uM after 30 mins at pH 5 by turbidimetric analysis. Type of experiment: protein assay.
Experiment [18] deals with T1, Hyaluronidase (Bos taurus). Nature of the experiment: Inhibition of bovine testes hyaluronidase at 2000 uM after 30 mins at pH 5 by turbidimetric analysis. The experiment is classed as protein assay.
Experiment [19] is described as follows: Inhibition of Streptococcus agalactiae 4755 hyaluronidase at pH 7.4. The method, boiled down: as §1

Turning to `O=C(COc1ccccc1)n1c(=S)oc2ccccc21`, the concentration for half-maximal inhibition (IC50) is 213 µM in [1] and 62 µM in [7]. For the same compound, the inhibition entry in [2], in experiment [3], in [4], in experiment [5], in [6] and in experiment [8] was “inactive” in each case. Also, the inhibition entry in experiment [9], in experiment [10], in experiment [11], in [12], in [13] and in experiment [14] was “inactive” each time. Further, the inhibition result in experiment [15], in experiment [16], in [17] and in experiment [18] was “inactive” throughout.
In the case of `CCC(=O)n1c(=S)oc2ccccc21`, the values for the 50% inhibitory concentration (IC50) in experiment [1] and in [7] were 128 µM and 48 µM, respectively. Also, the inhibition result in experiment [2], in [3], in [4], in [5], in [6] and in experiment [8] was “inactive” in each case. Besides, the inhibition result in experiment [9], in experiment [10], in experiment [11], in experiment [12], in experiment [13] and in experiment [14] was “inactive” each time. Besides, the inhibition entry in experiment [15], in experiment [16], in [17] and in [18] was “inactive” throughout.
In the case of `CC(=O)n1c(=S)n(C(C)=O)c2ccccc21`, the IC50 in experiment [1] is 160 µM; in experiment [7] it was 5 µM; in [19], 5 µM. Besides, the inhibition entry in [2], in [3], in [4], in experiment [5], in [6] and in [8] was “inactive” in each case. Moreover, the inhibition result in [9], in experiment [10], in experiment [11], in experiment [12], in experiment [13] and in experiment [14] was “inactive” in each case. Moreover, the inhibition result in experiment [15], in experiment [16], in experiment [17] and in experiment [18] was “inactive” in each case.
`O=C(CCc1ccccc1)n1c(=S)oc2ccccc21`: the IC50 in experiment [1] was found to be 15 µM; in experiment [7] it was 24 µM. Further, the inhibition result in experiment [2], in [3], in [4], in experiment [5], in experiment [6] and in experiment [8] was “inactive” throughout. Moreover, the inhibition result in experiment [9], in [10], in [11], in [12], in experiment [13] and in experiment [14] was “inactive” throughout. Further, the inhibition entry in experiment [15], in [16], in experiment [17] and in experiment [18] was “inactive” each time.
Take `O=C(Cc1ccccc1)n1c(=S)oc2ccccc21`: the IC50 came to 260 µM in [1] and 69 µM in [7]. For the same compound, the inhibition entry in experiment [2], in experiment [3], in experiment [4], in [5], in [6] and in experiment [8] was “inactive” in each case. Further, the inhibition entry in experiment [9], in [10], in experiment [11], in experiment [12], in [13] and in [14] was “inactive” in each case. In addition, the inhibition entry in experiment [15], in experiment [16], in [17] and in [18] was “inactive” throughout.
Turning to `Cc1c(-c2ccc(O)cc2)n(C)c2ccc(O)cc12`, the half-maximal inhibitory concentration (IC50) in experiment [19] stood at 220 µM.
On the same count and under the same terms, in the case of `Cc1c(-c2ccc(O)cc2)[nH]c2ccc(O)cc12` it was 280 µM.
On to `O=C1O[C@H]([C@@H](O)CO)C(O)=C1O` [ASCORBIC ACID], for which, in experiment [1], the IC50 worked out at 6100 µM. The inhibition entry in [2], in experiment [3], in experiment [4], in experiment [5], in experiment [6] and in [8] was “inactive” in each case. The inhibition entry in experiment [9], in [10], in experiment [11], in [12], in experiment [13] and in experiment [14] was “inactive” each time. Besides, the inhibition entry in experiment [15], in experiment [16], in experiment [17] and in [18] was “inactive” in each case.
`CCCCCn1c(-c2ccc(O)cc2)c(C)c2cc(O)ccc21`: 36 µM corresponded to half-maximal inhibition in [19] (IC50).
As for `Sc1nc2ccccc2[nH]1` [2-MERCAPTOBENZIMIDAZOLE], the 50% inhibitory concentration (IC50) was determined as 1150 µM in [1] and 1860 µM in experiment [7]. The inhibition result in experiment [2], in [3], in experiment [4], in [5], in experiment [6] and in [8] was “inactive” throughout. Also, the inhibition result in experiment [9], in [10], in experiment [11], in [12], in [13] and in [14] was “inactive” throughout. Moreover, the inhibition entry in experiment [15], in experiment [16], in [17] and in experiment [18] was “inactive” in each case.
With `CC(=O)n1c(=S)oc2ccccc21`, the values for the IC50 in [1] and in experiment [7] were 125 µM and 42 µM, respectively. For the same compound, the inhibition result in experiment [2], in experiment [3], in experiment [4], in experiment [5], in [6] and in [8] was “inactive” each time. Also, the inhibition entry in [9], in experiment [10], in experiment [11], in [12], in [13] and in experiment [14] was “inactive” in each case. Besides, the inhibition result in experiment [15], in experiment [16], in experiment [17] and in experiment [18] was “inactive” in each case.
Turning to `O=C(CCC1CCCCC1)n1c(=S)oc2ccccc21`, the IC50 in experiment [1] came to 227 µM; in experiment [7], 20 µM. Also, the inhibition result in experiment [2], in experiment [3], in experiment [4], in experiment [5], in experiment [6] and in experiment [8] was “inactive” in each case. The inhibition result in experiment [9], in [10], in experiment [11], in experiment [12], in experiment [13] and in experiment [14] was “inactive” throughout. Also, the inhibition entry in experiment [15], in [16], in [17] and in [18] was “inactive” throughout.
`CCCn1c(-c2ccc(O)cc2)c(C)c2cc(O)ccc21` returned an IC50 in [19] of 160 µM.
The same measure, in the same setting: under `CCCCCCCn1c(-c2ccc(O)cc2)c(C)c2cc(O)ccc21` stands 12 µM.
